Redox H2O2 prof – compounds producing H2O2 with reducing agent – biochemical, NIH compound library profiling, artefact control for MLSCN library redox annotation, primary screen; DTT-dependent redox cycling H2O2, phenol red/HRP absorbance; 100% = 100 µM peroxide control, 0% = buffer; 0.03% of 200,000 active; activation, % at 10 µM;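 active = activation of at least 50% relative to the plate's high and low controls in the primary single-dose screen; inactive = activation below 50%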;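 note: compound incubated with DTT at 0.8 mM final as the reducing agent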
T cruzi repl – inhibitors of intracellular T. cruzi growth, primary screen, luminescence, NIH3T3 host cells. T. cruzi beta-gal in NIH3T3, 90 h. inhibition, % (test concentration not listed). 1.4% of 300,000 active;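 active = mean inhibition across valid replicates above about 55%, limit read from the data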;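 note: signal also drops with host cell toxicity which is not excluded here; 0% = plate median of DMSO wells and 100% = zero luminescence signal; higher percent means less beta-gal luminescence so fewer parasites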
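System: mouse NIH/3T3 fibroblasts infected with β-gal-expressing T. cruzi Tulahuen C4 / Input: NIH/3T3 cells, 5,000 per well / Buffer or medium: Low-serum DMEM with 2% FBS / Probe or stimulus: 5000 reporter trypomastigotes per well / Schedule: ≥90 h infection period, 3 h prior cell attachment / Measured by: GalScreen luminescence, 60 min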
Lipid droplet – inhibitors of hepatocyte lipid droplet formation, primary screen, imaging, high-throughput imaging, BODIPY stain; AML12 mouse hepatocytes, oleate lipid droplets; inhibition, % at 6.5 µM; 0.4% of 240,000 active; AID 1656, 2009;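 active = lipid droplet intensity inhibited by at least 50%, with more than 500 cells counted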
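Assay system: AML12 mouse liver cells | Compound: 6.5 µM single-point dosing | Schedule: Overnight exposure | Technique: Fluorescence imaging, 20x objective, two fields per well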
MPTP inh – mitochondrial permeability transition pore inhibitors, primary screen, biochemical, isolated mouse mitochondria, absorbance | Ca2+ swelling absorbance, 30 min | inhibition, % at 10 µM | 1.4% of 360,000 active;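 active = inhibition of 50% or more, scaled per plate between neutral and stimulator controls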;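 note: 0% = DMSO wells given calcium and 100% = 1 mM EGTA wells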
Lmaj promast – Leishmania major promastigote growth inhibition, primary screen | Leishmania major promastigotes, resazurin fluorescence viability | inhibition, % at 10 µM | 9% of 200,000 active | AID 1063, 2008; in the data active = inhibition above about 50%;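 note: promastigotes grown with compound for 44 hours at 28 °C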
The depositor's hits bear a star; u = inconclusive; x = no result given. Shown is part of a subset that was picked to be rich in hits.

SMILES | Redox H2O2 prof | T cruzi repl | Lipid droplet | MPTP inh | Lmaj promast
O=C(c1ccc2c(c1)OCO2)C1CCCN(Cc2cccn2-c2cccnc2)C1 (stereo unspecified) | -1 | 58* | -3 | -1 | 94*
COc1ccc2c(c1)c(=O)c(C(=O)c1ccccc1)cn2Cc1ccc(C)cc1 | 0 | 16 | -10 | -1 | 52*
COc1ccc(NC(=O)CN2C(=O)NC(C)(C3CC3)C2=O)cc1S(=O)(=O)N1CCCCC1 (stereo unspecified) | x | x | x | 0 | x
COc1cc(/C=N/OCC(=O)Nc2cc(C)on2)ccc1OCc1ccccc1 | 0 | -1 | -4 | 0 | 64*
COc1ccccc1NC(=O)N1CCC(NC(=O)C2CCCCC2)CC1 | x | -3 | -7 | 0 | x
CC(C)OC(=O)c1cc2c(ccn2C)n1CC(=O)N(Cc1ccccc1)c1ccc(F)cc1 | 0 | 39 | -8 | 0 | 99*
O=C(CN1C(=O)NC2(CCCCCC2)C1=O)NCc1ccccc1 | x | x | x | -2 | x
CCc1ccc(C(=O)NNC(=O)c2cc(S(=O)(=O)N(C)C)ccc2N2CCCC2)cc1 | x | 2 | 3 | 2 | x
O=c1c2ccccc2sn1-c1ccc(F)cc1 | x | x | x | 1 | x
Nc1ncnc2nc(SCCOc3ccc(Cl)cc3)[nH]c12 | -1 | -4 | 9 | 2 | 55*
CCOc1ccccc1-n1c(=O)c2ccccc2c2ccccc2c1=O | 0 | -11 | -2 | -1 | 77*
CCC(C)C(=O)OC1CCC=C2C=CC(C)C(CCC3CC(O)CC(=O)O3)C21 (stereo unspecified) | x | x | x | -1 | x
CC(C)CC(C(=O)NC1CCCC1)N(Cc1ccc2c(c1)OCO2)C(=O)c1snc(C(N)=O)c1N (stereo unspecified) | -1 | 11 | 5 | 3 | 28
O=c1[nH]c(-c2ccc3c(c2)OCO3)nc2c1sc(=S)n2-c1ccccc1 | -2 | -10 | -7 | 0 | 51*
Cc1ccc(O)c(C(=O)c2coc(=N)c(C(=O)NC(C)C)c2)c1 | 0 | -8 | -8 | 1 | 71*
COc1ccc(NS(=O)(=O)c2cc(NC(=O)c3cnccn3)ccc2N2CCCC2)cc1 | 0 | 45 | -4 | 0 | 93*
CCN(C(=O)c1nn(-c2ccc(OC)cc2)c(=O)c2c1c1ccccc1n2C)c1ccc(OC)cc1 | 0 | 26 | -20 | 4 | 8
CCC(C)(C)n1nnnc1C(c1ccc(C)cc1)N1CCCC1 (stereo unspecified) | -1 | 19 | x | 1 | 65*
CC1(C(=O)NS(=O)(=O)c2cccc(C#N)c2)CCN1C(=O)Cc1ccccc1 (stereo unspecified) | x | x | x | -1 | x
CNCCC=C1c2ccccc2C=Cc2ccccc21 | x | x | x | 2 | x
CCOC(=O)CC(=O)CSc1nc2c(c(-c3cccs3)c1C#N)CCC2 | 0 | 0 | -11 | 1 | -3
O=C(N/N=C/c1ccc(-c2cccc(C(F)(F)F)c2)o1)c1cccc(F)c1 | -3 | 69* | 0 | 13 | 18
COc1ccc(CCN=C(N)NS(=O)(=O)c2ccc(OC)cc2)cc1 | 0 | -12 | -2 | 0 | -9
CCOc1cc(/C=N/NC(=O)c2ccc(CN3CCOCC3)cc2)ccc1OCc1ccccc1 | -1 | 14 | -16 | 1 | 98*
O=C1C(Cl)=C(NCCCN2CCOCC2)C(=O)N1CCc1ccccc1 | 1 | 8 | -3 | -1 | 97*
SMILES | Redox H2O2 prof | T cruzi repl | Lipid droplet | MPTP inh | Lmaj promast
C=CCN1CCN(C(CCC)c2nnnn2Cc2ccco2)CC1 (stereo unspecified) | -1 | -10 | 2 | 0 | -7
Cc1ccc(NP(=O)(c2ccc(N(C)C)cc2NC(=O)c2cccs2)N2CCOCC2)cc1Cl (stereo unspecified) | 1 | 61* | 23 | 0 | 58*
O=C(c1cc[n+]([O-])cc1)N1CCCC(N2CCN(c3cccc(C(F)(F)F)c3)CC2)C1 (stereo unspecified) | x | -1 | 3 | -1 | x
O=C(CSc1nnnn1C1CC2C=CC1C2)Nc1ccc(C(=O)O)cc1 (stereo unspecified) | x | -10 | x | -2 | x
O=C1NC(c2ccccc2)=C(c2nc3ccccc3s2)C(c2ccc(O)cc2)N1 (stereo unspecified) | 0 | 23 | -2 | -1 | 81*
Cc1ccccc1N1CCN(C2CCCN(C(=O)CCN3CCCCC3=O)C2)CC1 (stereo unspecified) | x | -4 | -15 | -1 | x
CC(C)(C)C1CCN2CCC[C@](c3ccccc3)(C1)C2OCCCO (stereo partly specified) | x | x | x | 4 | x
Cc1ccc(C(=O)NCC(=O)OCC(=O)NC2CCS(=O)(=O)C2)cc1C (stereo unspecified) | 0 | -8 | 22 | -1 | 52*
CC(C)(C)c1ccc(NC(=O)COC(=O)c2ccc([N+](=O)[O-])s2)cc1 | 1 | x | 4 | 0 | 58*
CN(C)c1ccc(/C=C/c2ccncc2)cc1 | 2 | x | 4 | 1 | 0
O=C(CSc1nncs1)Nc1nccs1 | x | u | x | 0 | x
CCN(CC)Cc1c(O)ccc2c(=O)c(-c3ccccc3OC)coc12 | x | -4 | -5 | 0 | x
O=[N+]([O-])c1c(Nc2cccc(O)c2)cc(Cl)c2nonc12 | x | 60* | 1 | -1 | x
C/C(CC(=O)Nc1cccc(Cl)c1Cl)=N\NC(=O)c1ccccc1N | 0 | 4 | -12 | 3 | -3
Cc1ccc(S(=O)(=O)c2nnn3c2nc(NC2CCN(Cc4ccccc4)CC2)c2ccccc23)cc1C | x | 59* | -6 | -1 | x
COc1ccc(/C=C\C(=O)c2c(O)ccc3c(C)cc(=O)oc23)cc1OC | 1 | x | -4 | 0 | 100*
CCN1CCN(c2ccc(S(=O)(=O)N3CCOCC3)cc2NC(=O)C(C)Oc2ccc(Cl)cc2)CC1 (stereo unspecified) | x | 35 | x | -1 | x
COc1cccc(N2CCN(c3c(C#N)c(C(F)(F)F)nn3C)CC2)c1 | 0 | 11 | 2 | 3 | 80*
Fc1ccc2c(c1)/C(=N/Nc1ccccn1)CCS2 | -1 | 8 | 10 | 1 | 55*
Cc1ccccc1CNC(=O)C(=O)NCC1OCCCN1S(=O)(=O)c1cccs1 (stereo unspecified) | x | 3 | 39 | 0 | x
Cc1cccc(S(=O)(=O)NCCc2ccccc2)c1 | 1 | -5 | -4 | -1 | -9
Cc1c(Cl)c([N+](=O)[O-])nn1CCCC(=O)Nc1c(Cl)cccc1Cl | -1 | 15 | 4 | 1 | 6
C[C@H]1CN([C@@H](C)CO)C(=O)c2cc(Br)cnc2O[C@@H]1CN(C)C(=O)C1CCC1 | x | x | x | -2 | x
CCC(C)(C)c1ccc(Oc2cccc(C(=O)O)c2)cc1 | x | 12 | 6 | 0 | x
CC(=O)O[C@H]1C(=O)[C@@]2(C)C([C@H](OC(=O)c3ccccc3)[C@]3(O)C[C@H](OC(=O)[C@H](O)[C@@H](NC(=O)c4ccccc4)c4ccccc4)C(C)=C1C3(C)C)[C@]1(OC(C)=O)CO[C@@H]1C[C@H]2O (stereo partly specified) | x | 61* | x | -1 | x
SMILES | Redox H2O2 prof | T cruzi repl | Lipid droplet | MPTP inh | Lmaj promast
Cc1ncc(CO)n1Cc1ccc(Cl)cc1 | x | x | x | 1 | x
Cc1cc(C)c(S(=O)(=O)NNC(=O)C2CCN(Cc3ccccc3)CC2)c(C)c1 | 2 | 2 | x | 0 | 91*
CCCCn1c(CN2CCN(C)CC2)nc2ccccc21 | 0 | 50 | x | -4 | 61*
CCC(C)(C)c1ccc(OCCCC[n+]2ccccc2)c(C(C)(C)CC)c1 | 0 | 58* | -30 | 6 | 100*
COc1ccc(/C=C/C(=O)c2ccc(O)cc2)cc1CN1CCOCC1 | -1 | -12 | 1 | 0 | 98*
CC(NC(=O)/C(C#N)=C/c1ccc(Cl)c([N+](=O)[O-])c1)c1ccccc1 (stereo unspecified) | 0 | 32 | -6 | x | 100*
